Results: ChEMBL document CHEMBL1136796 (J Med Chem, 2003)

Experiments:
K562 = assay: In vitro inhibitory concentration against human chronic myelogenous leukemia K562 cell growth; type: functional, cell-based
NCI-H460 [1] = assay: Tested for induction of cellular death in Human lung H-460 tumor cell line in Propidium Iodide Monolayer Assay; type: functional, cell-based
Outline: (§1)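 Propidium iodide monolayer assay: cells seeded at 1 × 10^5 or 5 × 10^4 cells/mL, 24 h recovery, drug in triplicate for 3–6 days by doubling time; PI 25 μg/mL added, fluorescence (ex 530/em 620 nm) read before and after freezing at −18 °C for 24 h; viable cells from the difference; % T/C versus concentration.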

MAXF401 cell line = assay: Tested for induction of cellular death in Human breast 401NL tumor cell line in Propidium Iodide Monolayer Assay; type: functional, cell-based; outline: as §1
MCF7 = assay: Tested for induction of cellular death in Human breast MCF-7 tumor cell line in Propidium Iodide Monolayer Assay; type: functional, cell-based; outline: as §1
LXFL 529 = assay: Tested for induction of cellular death in Human lung LXF 529L tumor cell line in Propidium Iodide Monolayer Assay; type: functional, cell-based; outline: as §1
[2] = tested on: Lung LXF 629L tumor cell line; assay: Tested for induction of cellular death in Human lung LXF 629L tumor cell line in Propidium Iodide Monolayer Assay; type: functional, cell-based; outline: as §1
SF-268 [3] = assay: Tested for induction of cellular death in Human ZNS SF-268 tumor cell line in Propidium Iodide Monolayer Assay; type: functional, cell-based; outline: as §1
RXF 944 = assay: Tested for induction of cellular death in Human renal RXF 944L tumor cell line in Propidium Iodide Monolayer Assay; type: functional, cell-based; outline: as §1
Tubulin [4] = target: T1, Tubulin (Sus scrofa, UniProt P02554+P02550); assay: In vitro inhibition of maximum porcine tubulin assembly rate after 20 min at 37 degrees C; type: functional
Sus scrofa [5] = species: Sus scrofa; assay: In vitro inhibitory concentration against tubulin assembly; type: functional
KB = assay: Cytotoxic activity against cellular metabolic activity of Cervix KB/HeLa tumor cell line using XTT proliferation assay after incubation with the compound for 48 h; type: functional, cell-based; settings: Homo sapiens
SF-268 [6] = assay: Cytotoxic activity against cellular metabolic activity of Glioma SF-268 tumor cell line using XTT proliferation assay after incubation with the compound for 48 h; type: functional, cell-based; settings: Homo sapiens, SF-268, 48 h
RKO [7] = assay: Cytotoxic activity against human colon adenocarcinoma RKO cells with ectopic inducible expression of cyclin-dependent kinase inhibitor p27kip1; type: functional, cell-based
RKO [8] = assay: Cytotoxic activity against human colon adenocarcinoma RKO cells without ectopic inducible expression of cyclin-dependent kinase inhibitor p27kip1; type: functional, cell-based
SK-OV-3 = assay: Cytotoxic activity against cellular metabolic activity of Ovary SKOV3 tumor cell line using XTT proliferation assay after incubation with the compound for 48 h; type: functional, cell-based; settings: Homo sapiens, SK-OV-3, 48 h
NCI-H460 [9] = assay: Cytotoxic activity against cellular metabolic activity of Lung NCI-H460 tumor cell line using XTT proliferation assay after incubation with the compound for 48 h; type: functional, cell-based; settings: Homo sapiens, NCI-H460, 48 h
Outline: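 NCI-H460 human lung tumor cells seeded at 1 × 10^3 cells/well in microtiter plates and exposed to a range of compound concentrations for 48 h. Proliferation read as cellular metabolic activity by XTT. At least two replicates (n = 2); IC50 obtained from dose–response curves by nonlinear regression.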

LT12 tumor cell line [10] = assay: Antiproliferative activity against LT12 phenotype LT12 MDR tumor cell line; type: functional, cell-based; settings: Rattus norvegicus
L1210 [11] = assay: Antiproliferative activity against L1210 phenotype L1210 VCR tumor cell line; type: functional, cell-based; settings: Mus musculus
L1210 [12] = assay: Antiproliferative activity against L1210 tumor cell line; type: functional, cell-based; settings: Mus musculus
P388/ADR = assay: Antiproliferative activity against P388 phenotype P388 ADR tumor cell line; type: functional, cell-based; settings: Mus musculus
Sus scrofa [13] = species: Sus scrofa; assay: Concentration required to inhibit Microtubule assembly compared to colchicine using EM studies; type: functional
Tubulin [14] = target: T1, Tubulin; assay: In vitro inhibitory concentration required to displace [3H]colchicine from its binding site on Tubulin; type: protein assay
Outline: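 Streptavidin-coated yttrium SPA beads were then added and bound radioactivity measured by scintillation counting. IC50 was derived by nonlinear regression.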

LT12 tumor cell line [15] = assay: Antiproliferative activity against LT12 tumor cell line; type: functional, cell-based; settings: Rattus norvegicus
P388 (Mus musculus) = assay: Antiproliferative activity against P388 tumor cell line
HeLa (Homo sapiens) = assay: Effective concentration required to arrest propidium iodide stained KB/HeLa cells in G2/M phase
Tubulin [16] = target: T1, Tubulin; assay: In vitro inhibitory concentration required to displace [3H]colchicine from its binding site on tubulin; type: protein assay

## COc1ccc(/C=C\c2cc(OC)c(OC)c(OC)c2)cc1O [COMBRETASTATIN A4]
K562
  IC50: 20 nM

## COc1cccc(C=C2c3ccccc3C(=O)c3ccccc32)c1O
NCI-H460 [1]
  IC50: 3330 nM
MAXF401 cell line
  IC50: 20 nM
MCF7
  IC50: 800 nM
LXFL 529
  IC50: 4450 nM
[2]
  IC50: 2020 nM
SF-268 [3]
  IC50: 980 nM
RXF 944
  IC50: 360 nM
K562
  IC50: 730 nM
Tubulin [4]
  IC50: 0.91 µM
Sus scrofa [5]
  IC50: < 1000 nM

## COc1ccc(CC2c3ccccc3C(=O)c3ccccc32)cc1OC
K562
  IC50: 62000 nM
Tubulin [4]
  IC50: > 10 µM

## O=C1c2ccccc2C(=Cc2cc(O)c(O)c(O)c2)c2ccccc21
K562
  IC50: 20000 nM
Tubulin [4]
  IC50: > 10 µM

## COc1ccc(C=C2c3ccccc3C(=O)c3ccccc32)cc1OC
K562
  IC50: 600 nM
Tubulin [4]
  IC50: 1.7 µM

## COc1cc(C=C2c3ccccc3C(=O)c3ccccc32)cc(OC)c1
K562
  IC50: 600 nM
Tubulin [4]
  IC50: > 10 µM

## COc1cccc2c1C(=O)c1c(O)c3c(c(O)c1C2=O)C[C@@](O)(C(=O)CO)C[C@@H]3O[C@H]1C[C@H](N)[C@H](O)[C@H](C)O1 [DOXORUBICIN]
NCI-H460 [1]
  IC50: 1720 nM
MAXF401 cell line
  IC50: 10 nM
LXFL 529
  IC50: 30 nM
[2]
  IC50: 70 nM
RXF 944
  IC50: 60 nM
K562
  IC50: 10 nM

## COc1cc(C=C2c3ccccc3C(=O)c3ccccc32)cc(OC)c1O
NCI-H460 [1]
  IC50: 3090 nM
MAXF401 cell line
  IC50: 240 nM
MCF7
  IC50: 4130 nM
LXFL 529
  IC50: 7490 nM
[2]
  IC50: 720 nM
SF-268 [3]
  IC50: 620 nM
RXF 944
  IC50: 150 nM
K562
  IC50: 170 nM
Tubulin [4]
  IC50: 0.63 µM
Sus scrofa [5]
  IC50: < 1000 nM

## Cc1cc(C=C2c3ccccc3C(=O)c3ccccc32)cc(C)c1O
K562
  IC50: 800 nM
Tubulin [4]
  IC50: 0.91 µM

## COc1cc2c(c(OC)c1OC)-c1ccc(OC)c(=O)cc1[C@@H](NC(C)=O)CC2 [COLCHICINE]
KB
  IC50: 30 nM
SF-268 [6]
  IC50: 50 nM
RKO [7]
  IC50: > 10 µM
RKO [8]
  IC50: 20 nM
K562
  IC50: 20 nM
SK-OV-3
  IC50: 50 nM
NCI-H460 [9]
  IC50: 70 nM

## O=C1c2ccccc2C(=Cc2cc(Cl)cc(Cl)c2)c2ccccc21
K562
  IC50: 6000 nM
Tubulin [4]
  IC50: > 10 µM

## COc1ccc(C=C2c3ccccc3C(=O)c3ccccc32)cc1O
KB
  IC50: 90 nM
SF-268 [6]
  IC50: 50 nM
NCI-H460 [1]
  IC50: < 10 nM
MAXF401 cell line
  IC50: < 10 nM
MCF7
  IC50: < 10 nM
LXFL 529
  IC50: 520 nM
[2]
  IC50: < 10 nM
SF-268 [3]
  IC50: 30 nM
RKO [7]
  IC50: > 9 µM
RKO [8]
  IC50: 60 nM
RXF 944
  IC50: < 10 nM
LT12 tumor cell line [10]
  IC50: 190 nM
K562
  IC50: 20 nM
L1210 [11]
  IC50: 130 nM
L1210 [12]
  IC50: 140 nM
SK-OV-3
  IC50: 50 nM
P388/ADR
  IC50: 260 nM
Sus scrofa [13]
  IC50: 700 nM
Tubulin [4]
  IC50: 0.67 µM
Sus scrofa [5]
  IC50: 670 nM
Tubulin [14]
  IC50: 0.37 µM
NCI-H460 [9]
  IC50: 70 nM
LT12 tumor cell line [15]
  IC50: 320 nM
P388 (Mus musculus)
  IC50: 160 nM
HeLa (Homo sapiens)
  EC50: 206 nM

## COc1ccc(CC2c3ccccc3C(=O)c3ccccc32)cc1O
K562
  IC50: 7000 nM
Tubulin [4]
  IC50: 2.3 µM

## COc1ccc(CC2c3ccccc3C(=O)c3ccccc32)cc1
K562
  IC50: 25000 nM
Tubulin [4]
  IC50: 2.6 µM

## O=C1c2ccccc2C(=Cc2ccc(O)cc2)c2ccccc21
K562
  IC50: 800 nM
Tubulin [4]
  IC50: 2.5 µM

## COc1ccc(C=C2c3ccccc3C(=O)c3ccccc32)c(OC)c1O
KB
  IC50: 50 nM
SF-268 [6]
  IC50: 60 nM
NCI-H460 [1]
  IC50: 150 nM
MAXF401 cell line
  IC50: < 10 nM
MCF7
  IC50: 1850 nM
LXFL 529
  IC50: 70 nM
[2]
  IC50: 50 nM
SF-268 [3]
  IC50: 40 nM
RKO [7]
  IC50: > 9 µM
RKO [8]
  IC50: 50 nM
RXF 944
  IC50: < 10 nM
LT12 tumor cell line [10]
  IC50: 90 nM
K562
  IC50: 250 nM
L1210 [11]
  IC50: 70 nM
L1210 [12]
  IC50: 50 nM
SK-OV-3
  IC50: 60 nM
P388/ADR
  IC50: 110 nM
Tubulin [4]
  IC50: 0.43 µM
Sus scrofa [5]
  IC50: 430 nM
Tubulin [16]
  IC50: 0.22 µM
NCI-H460 [9]
  IC50: 60 nM
LT12 tumor cell line [15]
  IC50: 120 nM
P388 (Mus musculus)
  IC50: 80 nM
HeLa (Homo sapiens)
  EC50: 234 nM

## COc1cc(C=C2c3ccccc3C(=O)c3ccccc32)cc(OC)c1OC
K562
  IC50: 4000 nM
Tubulin [4]
  IC50: 10 µM

## O=C1c2ccccc2C(=Cc2ccc(C(F)(F)F)cc2)c2ccccc21
K562
  IC50: > 20000 nM
